The results in this text go back to ChEMBL document CHEMBL5038594, “Structural Fine-Tuning of Desmuramylpeptide NOD2 Agonists Defines Their In Vivo Adjuvant Activity” (J Med Chem, 2021).

In assay [1] the test system is MEC1. The experiment in a line: Cytotoxicity against human MEC-1 cells cocultured with human PBMC cells assessed as inhibition of cell proliferation at 100 nM incubated with PBMC cells for 18 hrs followed by co-incubation with MEC-1 cells for 4 hrs by SYTOX blue staining based flow cytometric analysis. It is filed as functional. The essentials: (§1)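 Effector cells are freshly Ficoll-isolated human PBMCs, 4 × 10^5 per well, pretreated 18 h with compound or 0.1% DMSO. CFSE-labelled K562 or MEC1 targets, 1 × 10^4 per well, are then added at 40:1 effector:target ratio and co-incubated 4 h at 37 °C. Dead targets are CFSE+/Sytox blue+ by flow cytometry. Results are relative to vehicle. Duplicates; three (MEC1) or four (K562) independent experiments. One-way ANOVA with Dunnett.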
For orientation: A flow cytometer gives signals particle by particle.

Assay [2] has as its system K562. Briefly: Cytotoxicity against human K562 cells cocultured with human PBMC cells assessed as inhibition of cell proliferation at 100 nM incubated with PBMC cells for 18 hrs followed by co-incubation with K562 cells for 4 hrs by SYTOX blue staining based flow cytometric analysis. The class given is functional. The essentials: as §1
Assay [3] concerns K562. Briefly: Cytotoxicity against human K562 cells cocultured with human PBMC cells assessed as inhibition of cell proliferation at 1 uM incubated with PBMC cells for 18 hrs followed by co-incubation with K562 cells for 4 hrs by SYTOX blue staining based flow cytometric analysis. It is filed as functional. The essentials:
as §1

Assay [4] has as its system MEC1. The experiment in a line: Cytotoxicity against human MEC-1 cells cocultured with human PBMC cells assessed as inhibition of cell proliferation at 10 uM incubated with PBMC cells for 18 hrs followed by co-incubation with MEC-1 cells for 4 hrs by SYTOX blue staining based flow cytometric analysis. The class given is functional. The essentials:
as §1

For assay [5], the system named is PBMC. The experiment in a line: Immunostimulatory activity in human PBMC cells assessed as increase in IL-6 production at 2 uM incubated for 18 hrs by flow cytometry analysis. The class given is functional, cell-based. The essentials: (§2)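 Human PBMCs from healthy donors, 1 × 10^6 cells/mL in RPMI 1640 with 10% FBS, treated with 2 μM compound or 0.1% DMSO, without or with LPS 10 ng/mL, for 18 h at 37 °C. Supernatant cytokines quantified by cytometric bead array (human inflammatory panel) on a flow cytometer against recombinant standards. Four independent donors. Repeated-measures one-way ANOVA with Dunnett.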

Assay [6] relates to PBMC. The experiment in a line: Immunostimulatory activity in human PBMC cells assessed as increase in IL-8 production at 2 uM incubated for 18 hrs by flow cytometry analysis. The class given is functional, cell-based. The essentials:
as §2

For assay [7], the system named is PBMC. The experiment in a line: Immunostimulatory activity in human PBMC cells assessed as increase in LPS-induced IL-8 production at 2 uM incubated for 18 hrs by flow cytometry analysis. It is filed as functional, cell-based. The essentials: as §2
Assay [8] deals with PBMC. The experiment in a line: Immunostimulatory activity in human PBMC cells assessed as increase in LPS-induced IL-1beta production at 2 uM incubated for 18 hrs by flow cytometry analysis. The class given is functional, cell-based. The essentials: as §2
Assay [9] concerns K562. Briefly: Cytotoxicity against human K562 cells cocultured with human PBMC cells assessed as inhibition of cell proliferation at 10 uM incubated with PBMC cells for 18 hrs followed by co-incubation with K562 cells for 4 hrs by SYTOX blue staining based flow cytometric analysis. It is filed as functional. The essentials:
as §1

The next assay deals with BMDC. Briefly: Induction of mouse BMDC-mediated ovalbumin specific CD4+ T cell activation assessed as increase in CD25 expression at 10 uM incubated for 72 hrs by CFSE staining based flow cytometric analysis. It is filed as functional. The essentials:
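BMDCs from C57BL/6 mouse tibia (7 days in GM-CSF 20 ng/mL, >90% CD11c+) pulsed 18 h with compound (1 or 10 μM) plus ovalbumin 50 μg/mL, then washed. They were cocultured 72 h with CFSE-labelled naive OT-II CD4+ T cells. CD25+/CFSE-low fraction of live Thy1.2+CD4+ cells read by flow cytometry; supernatant cytokines also measured. Duplicates of two independent experiments.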

The next assay deals with Mus musculus. Briefly: Immuno-adjuvant activity in NIH/OlaHsd mouse assessed as increase in ovalbumin specific […] associated IgG2a production in sera at 0.15 micromol administered subcutaneously on day 1 and as booster dose on day 21 and 28 with ovalbumin loaded liposomes by ELISA. It is filed as functional, organism-based. The conditions noted are these: dose 0.15 µmol, time 28.0 day. The essentials: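 Groups of 5 female NIH/OlaHsd mice, 2.0–2.5 months old, immunized with ovalbumin-loaded liposomes (10 μg ovalbumin per dose) containing 0.15 μmol adjuvant per dose. Liposomes were neutral (PC–cholesterol 7:5), anionic (PC–cholesterol–dicetylphosphate 7:5:1) or mannosylated (PC–cholesterol–mannose-PEG-PA 7:5:0.5). Serum ovalbumin-specific IgG, IgG1 and IgG2a measured 1 week after the second booster. Mean ± SEM.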
(In general: An ELISA detects its analyte on a solid surface through an enzyme-linked reagent.)

The target of assay [10] is T1, Nucleotide-binding oligomerization domain-containing protein 1 (Homo sapiens) (UniProt Q9Y239).
T1 sequence (whole entry): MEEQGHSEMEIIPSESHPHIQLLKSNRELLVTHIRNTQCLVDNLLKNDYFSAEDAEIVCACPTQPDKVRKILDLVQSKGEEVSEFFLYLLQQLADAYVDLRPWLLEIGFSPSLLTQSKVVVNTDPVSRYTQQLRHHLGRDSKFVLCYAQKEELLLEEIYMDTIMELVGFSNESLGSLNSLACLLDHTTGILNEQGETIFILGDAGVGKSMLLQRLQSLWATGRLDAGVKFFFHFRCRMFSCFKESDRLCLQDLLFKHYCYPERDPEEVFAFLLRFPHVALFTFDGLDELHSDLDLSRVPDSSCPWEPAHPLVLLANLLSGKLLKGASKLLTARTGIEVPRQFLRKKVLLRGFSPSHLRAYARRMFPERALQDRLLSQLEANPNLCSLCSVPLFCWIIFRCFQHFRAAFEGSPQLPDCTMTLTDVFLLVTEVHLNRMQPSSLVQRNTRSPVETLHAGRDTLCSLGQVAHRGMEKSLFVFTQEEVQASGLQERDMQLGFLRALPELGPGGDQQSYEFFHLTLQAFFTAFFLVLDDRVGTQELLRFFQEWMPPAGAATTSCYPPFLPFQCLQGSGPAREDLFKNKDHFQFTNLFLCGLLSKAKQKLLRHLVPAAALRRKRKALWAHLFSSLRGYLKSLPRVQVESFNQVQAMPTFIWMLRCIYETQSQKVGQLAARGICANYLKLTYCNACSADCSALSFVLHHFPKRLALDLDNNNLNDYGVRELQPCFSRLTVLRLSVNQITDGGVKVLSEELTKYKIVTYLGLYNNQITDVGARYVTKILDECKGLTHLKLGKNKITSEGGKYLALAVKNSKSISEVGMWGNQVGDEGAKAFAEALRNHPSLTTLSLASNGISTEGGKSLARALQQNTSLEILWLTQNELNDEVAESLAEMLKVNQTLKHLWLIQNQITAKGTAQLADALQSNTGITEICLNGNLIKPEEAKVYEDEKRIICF
Briefly: Agonist activity at NOD1 in HEK-Blue hNOD2 cells assessed as increase in NFkappaB transactivation-mediated SEAP activity measured after 18 hrs by spectrophotometric method. The settings on record: HEK-Blue hNOD1, in the assay text read “HEK-Blue hNOD1 cells” for “HEK-Blue hNOD2 cells”. The class given is cell-based. The essentials:
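Counter-screen in HEK-Blue NOD1 cells (HEK293 stably expressing human NOD1 plus an NF-κB-inducible SEAP reporter), seeded at 2.5 × 10^5 cells/mL in HEK-Blue detection medium. Compounds at 2 μM versus 0.1% DMSO vehicle, 18 h at 37 °C, 5% CO2. SEAP read as absorbance at 630 nm. Duplicates, at least two independent experiments.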

The source made the active and inactive calls. The calls are words filed in the database; no cut-off is given here.

With `CCCCCCCCCCCCCCCCCC(=O)Oc1ccc(/C=C/C(=O)NCC(=O)N[C@H](C(=O)N[C@H](CCC(=O)OCC)C(=O)OCC)C(C)C)cc1OC`, the result (in the assay with MEC1 [1]; in the assay on K562 [2]; in the assay on PBMC [5]; in the assay with PBMC [6]; in assay [10]) was inactive. Moreover, the result in the assay with K562 [3], in the assay with MEC1 [4], in the assay with PBMC [7], with PBMC [8], in the assay with K562 [9] and in the assay with BMDC was Active. Further, the result with Mus musculus was Active.
